In ChEMBL document CHEMBL2062477, “Dual-Specificity Phosphatase CDC25A/B Inhibitor Identified from a Focused Library with Nonelectrophilic Core Structure” (ACS Med Chem Lett, 2012):
The source made the active and inactive calls. No cut-off for these calls is given here.

Tests used:
[1] = biological target: T1, M-phase inducer phosphatase 3 (Homo sapiens, UniProt P30307); assay: Inhibition of CDC25C
T1 sequence (P30307 whole entry): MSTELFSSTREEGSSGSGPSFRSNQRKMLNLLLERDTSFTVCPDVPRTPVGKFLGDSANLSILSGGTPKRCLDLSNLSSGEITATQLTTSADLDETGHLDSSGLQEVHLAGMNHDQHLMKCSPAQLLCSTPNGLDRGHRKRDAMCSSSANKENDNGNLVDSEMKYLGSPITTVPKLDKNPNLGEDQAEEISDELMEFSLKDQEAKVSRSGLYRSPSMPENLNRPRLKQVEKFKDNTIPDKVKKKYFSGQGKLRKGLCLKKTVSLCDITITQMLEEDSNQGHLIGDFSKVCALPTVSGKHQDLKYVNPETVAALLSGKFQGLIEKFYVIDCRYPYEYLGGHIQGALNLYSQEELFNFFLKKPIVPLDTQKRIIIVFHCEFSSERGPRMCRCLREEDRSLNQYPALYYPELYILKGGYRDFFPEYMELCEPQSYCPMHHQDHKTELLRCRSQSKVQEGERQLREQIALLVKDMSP

[2] = biological target: T2, Dual specificity protein phosphatase 6 (Homo sapiens, UniProt Q16828); assay: Inhibition of MKP3
T2 sequence (Q16828 whole entry): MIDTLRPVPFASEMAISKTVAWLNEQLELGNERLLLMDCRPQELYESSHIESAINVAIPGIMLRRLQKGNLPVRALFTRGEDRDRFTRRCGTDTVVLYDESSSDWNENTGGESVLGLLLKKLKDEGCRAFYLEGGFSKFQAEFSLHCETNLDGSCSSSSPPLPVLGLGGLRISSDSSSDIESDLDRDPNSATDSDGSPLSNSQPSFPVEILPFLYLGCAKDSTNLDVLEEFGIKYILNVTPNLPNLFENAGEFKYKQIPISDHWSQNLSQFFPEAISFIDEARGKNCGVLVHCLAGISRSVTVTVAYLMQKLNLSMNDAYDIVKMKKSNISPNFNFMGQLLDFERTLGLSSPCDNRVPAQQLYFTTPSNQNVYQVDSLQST

[3] = biological target: Dual specificity protein phosphatase 3 (Homo sapiens, UniProt P51452); assay: Inhibition of VHR
[4] = biological target: T3, M-phase inducer phosphatase 2 (Homo sapiens, UniProt P30305); assay: Inhibition of CDC25B
T3 sequence (P30305 whole entry): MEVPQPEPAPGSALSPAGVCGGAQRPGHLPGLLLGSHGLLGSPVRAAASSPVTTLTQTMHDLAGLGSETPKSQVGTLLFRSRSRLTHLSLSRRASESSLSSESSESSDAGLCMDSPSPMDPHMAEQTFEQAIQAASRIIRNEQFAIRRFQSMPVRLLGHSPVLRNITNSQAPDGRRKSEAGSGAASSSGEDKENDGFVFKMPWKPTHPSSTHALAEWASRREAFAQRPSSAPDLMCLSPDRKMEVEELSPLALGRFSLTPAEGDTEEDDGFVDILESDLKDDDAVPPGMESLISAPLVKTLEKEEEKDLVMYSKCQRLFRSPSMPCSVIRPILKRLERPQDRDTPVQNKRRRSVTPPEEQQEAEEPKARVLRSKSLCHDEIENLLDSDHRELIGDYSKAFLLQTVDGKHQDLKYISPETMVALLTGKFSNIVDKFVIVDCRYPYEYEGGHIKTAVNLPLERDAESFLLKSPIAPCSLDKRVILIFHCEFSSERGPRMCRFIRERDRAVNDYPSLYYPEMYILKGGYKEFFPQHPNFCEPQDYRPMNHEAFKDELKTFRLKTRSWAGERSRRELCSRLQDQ

tsFT210 [5] = assay: Induction of apoptosis in mouse tsFT210 cells assessed as increase in subG1 population at 50 uM after 17 hrs by propidium iodide staining-based flow cytometric analysis; type: functional, cell-based; conditions: in the assay text read “after 4 hrs” for “after 17 hrs”
How it was run: (§1)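 tsFT210 cells synchronized at G2 by 17 h at 39 °C, then released for 4 h at 32 °C with compound (5–50 μM) or DMSO vehicle; 100 nM nocodazole reference. Cell-cycle phase distribution, including sub-G1, determined by flow cytometry.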

[6] = Cell cycle arrest in mouse tsFT210 cells assessed as accumulation at G2/M phase at 5 to 50 uM by propidium iodide staining-based flow cytometric analysis; type: functional; how it was run: as §1
[7] = biological target: T4, Dual specificity protein phosphatase 1 (Homo sapiens, UniProt P28562); assay: Inhibition of MKP1
T4 sequence (P28562 whole entry): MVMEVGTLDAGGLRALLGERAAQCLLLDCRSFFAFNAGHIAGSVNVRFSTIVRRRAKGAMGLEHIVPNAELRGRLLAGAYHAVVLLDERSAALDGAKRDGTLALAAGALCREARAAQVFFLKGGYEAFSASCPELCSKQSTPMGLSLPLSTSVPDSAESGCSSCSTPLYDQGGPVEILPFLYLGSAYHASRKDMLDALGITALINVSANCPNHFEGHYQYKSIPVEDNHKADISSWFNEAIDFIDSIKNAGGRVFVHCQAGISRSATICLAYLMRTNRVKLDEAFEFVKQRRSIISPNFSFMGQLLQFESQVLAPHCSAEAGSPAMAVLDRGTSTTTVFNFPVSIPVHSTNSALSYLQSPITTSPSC

[8] = biological target: T5, M-phase inducer phosphatase 1 (Homo sapiens, UniProt P30304); assay: Inhibition of CDC25A
T5 sequence (P30304 whole entry): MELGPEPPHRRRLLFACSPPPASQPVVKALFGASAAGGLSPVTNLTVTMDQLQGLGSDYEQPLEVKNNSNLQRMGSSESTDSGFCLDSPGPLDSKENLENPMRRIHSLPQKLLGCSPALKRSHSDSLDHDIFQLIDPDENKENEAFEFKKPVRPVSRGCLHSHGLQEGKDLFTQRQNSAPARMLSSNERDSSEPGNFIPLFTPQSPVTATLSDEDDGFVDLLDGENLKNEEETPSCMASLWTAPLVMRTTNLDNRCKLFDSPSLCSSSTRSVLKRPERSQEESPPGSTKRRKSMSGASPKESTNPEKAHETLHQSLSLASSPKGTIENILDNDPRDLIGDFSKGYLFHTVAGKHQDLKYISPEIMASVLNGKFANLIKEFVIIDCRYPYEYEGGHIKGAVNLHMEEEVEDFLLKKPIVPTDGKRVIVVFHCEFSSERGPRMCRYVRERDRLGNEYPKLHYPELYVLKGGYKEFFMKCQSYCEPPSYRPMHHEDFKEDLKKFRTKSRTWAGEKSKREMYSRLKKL

tsFT210 [9] = assay: Inhibition of CDC25 in mouse tsFT210 cells assessed as hyperphosphorylation of CDK1 protein at 50 uM by Western blot analysis; type: cell-based
How it was run: (§2)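 G2-arrested tsFT210 cells (39 °C, 17 h) released at 32 °C for 4 h with compound or vehicle; CDK1 phosphorylation status and total CDK1 assessed by Western blotting.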

tsFT210 [10] = assay: Induction of ROS generation in mouse tsFT210 cells at 50 uM at 32 degC for 30 min measured by flow cytometric analysis pretreated with H2DCFDA at 39 degC
[11] = biological target: T6, Tyrosine-protein phosphatase non-receptor type 1 (Homo sapiens, UniProt P18031); assay: Inhibition of PTP1B
T6 sequence (P18031 whole entry): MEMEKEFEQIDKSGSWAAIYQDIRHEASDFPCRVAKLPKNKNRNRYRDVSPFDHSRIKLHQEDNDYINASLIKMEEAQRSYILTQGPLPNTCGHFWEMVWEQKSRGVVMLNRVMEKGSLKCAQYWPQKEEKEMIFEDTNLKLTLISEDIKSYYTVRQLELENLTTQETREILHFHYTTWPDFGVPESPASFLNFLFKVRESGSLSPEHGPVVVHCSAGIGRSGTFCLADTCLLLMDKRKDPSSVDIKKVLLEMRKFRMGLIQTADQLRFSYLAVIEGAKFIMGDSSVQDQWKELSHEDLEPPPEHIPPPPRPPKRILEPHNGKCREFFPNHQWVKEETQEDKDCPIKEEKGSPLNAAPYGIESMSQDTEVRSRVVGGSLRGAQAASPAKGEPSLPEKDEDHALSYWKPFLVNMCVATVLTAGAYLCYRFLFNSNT

[12] = Cell cycle arrest in mouse tsFT210 cells assessed as accumulation at G2/M phase by propidium iodide staining-based flow cytometric analysis; type: functional; how it was run: as §1
[13] = biological target: T5, M-phase inducer phosphatase 1; assay: Inhibition of CDC25A in presence of 2 mM DTT
How it was run: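 In vitro inhibition of purified CDC25A or CDC25B with DTT concentration in the assay buffer varied.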

tsFT210 [14] = assay: Inhibition of CDC25 in mouse tsFT210 cells assessed as hyperphosphorylation of CDK1 protein by Western blot analysis; type: cell-based; how it was run: as §2
HL-60 = assay: cells; conditions: Homo sapiens, HL-60, 48 h

Chain of Dual specificity protein phosphatase 3 (P51452 whole entry): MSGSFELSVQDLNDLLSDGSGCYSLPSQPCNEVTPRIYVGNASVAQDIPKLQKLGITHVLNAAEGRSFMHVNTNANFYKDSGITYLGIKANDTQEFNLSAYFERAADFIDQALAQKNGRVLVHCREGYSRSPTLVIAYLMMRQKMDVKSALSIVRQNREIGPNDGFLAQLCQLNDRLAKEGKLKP

IC50 [1]	IC50 [2]	IC50 [3]	IC50 [4]	IC50 [7]	IC50 [8]	IC50 [11]	IC50 [13]	IC50 (HL-60)	SMILES	Activity (tsFT210 [5])	Activity [6]	inhibition (tsFT210 [9])	Activity (tsFT210 [10])	Activity [12]	inhibition (tsFT210 [14])
> 100 µM	> 100 µM	1.63 µM	> 100 µM	> 100 µM	> 100 µM	> 100 µM	–	–	CCCCCCCCCCCCCCCC(NCc1cccc(C)c1)=C1C(=O)OC(CO)C1=O (mixture of isomers)	inactive	inactive	inactive	inactive	–	–
> 100 µM	> 100 µM	11.4 µM	8.42 µM	> 100 µM	16.6 µM	> 100 µM	16.6 µM	–	CCCCCCCCCCCCCCC/C(NCc1ccccc1)=C1/C(=O)OC(CO)C1=O (stereo not given)	inactive	–	–	inactive	Dose-dependent effect	Dose-dependent effect
> 100 µM	> 100 µM	24.9 µM	–	> 100 µM	13.5 µM	> 100 µM	13.5 µM	2.44 µM	CCCCCCCCCCCCCCCC(NCc1ccccc1O)=C1C(=O)OC(CO)C1=O (mixture of isomers)	inactive	–	–	inactive	Dose-dependent effect	Dose-dependent effect
